CSC inhib – cancer stem cell viability inhibitors, primary screen, luminescence; cancer stem cell-like cells viability; inhibition, % at 7.5 µM; 300,000 tested, 1.1% active; in the data active = inhibition above about 75%; tested in HMLE shEcad cells
CHOP inh – inhibitors of CHOP promoter induction, primary screen, cell-based, unfolded protein response, luciferase reporter; 220,000 tested, 3.8% active; inhibition, % at 10 µM; AID 2732, 2010; CHO-K1 CHOP-promoter luciferase, tunicamycin-induced, 15-18 h;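 active = compounds that reduced the stress-induced luciferase reporter signal by more than about 70% of percent inhibition, limit read from the data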;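 also: 0% = tunicamycin plus vehicle and 100% = wells without tunicamycin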
NR3A LBD binder – binders of NR3A ligand-binding domain, primary screen, biophysical, differential scanning fluorimetry, uHTS; Glutamate receptor ionotropic, NMDA 3A (GRIN3A) ligand-binding domain; NR3A LBD differential scanning fluorimetry, Tm shift; 0% = protein alone, 100% = glycine-bound protein; Tm shift relative to glycine control, % at 25 µM; 340,000 tested, 2.5% active; AID 1259313, 2017;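 active = melting temperature shift of at least 10% of the positive control shift, at one fixed dose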
PREPL inh – PREPL enzyme inhibitors, primary screen, biochemical, fluorescence polarization | AID 2751, 2010 | inhibition, % at 5.96 µM | 320,000 tested, 0.68% active | recombinant PREPL, fluorescence polarization activity-based probe; in the data active = inhibition above about 43%;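 also: 0% = enzyme with DMSO and 100% = wells lacking enzyme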
Target sequence (Q4J6C6 whole entry, looked up): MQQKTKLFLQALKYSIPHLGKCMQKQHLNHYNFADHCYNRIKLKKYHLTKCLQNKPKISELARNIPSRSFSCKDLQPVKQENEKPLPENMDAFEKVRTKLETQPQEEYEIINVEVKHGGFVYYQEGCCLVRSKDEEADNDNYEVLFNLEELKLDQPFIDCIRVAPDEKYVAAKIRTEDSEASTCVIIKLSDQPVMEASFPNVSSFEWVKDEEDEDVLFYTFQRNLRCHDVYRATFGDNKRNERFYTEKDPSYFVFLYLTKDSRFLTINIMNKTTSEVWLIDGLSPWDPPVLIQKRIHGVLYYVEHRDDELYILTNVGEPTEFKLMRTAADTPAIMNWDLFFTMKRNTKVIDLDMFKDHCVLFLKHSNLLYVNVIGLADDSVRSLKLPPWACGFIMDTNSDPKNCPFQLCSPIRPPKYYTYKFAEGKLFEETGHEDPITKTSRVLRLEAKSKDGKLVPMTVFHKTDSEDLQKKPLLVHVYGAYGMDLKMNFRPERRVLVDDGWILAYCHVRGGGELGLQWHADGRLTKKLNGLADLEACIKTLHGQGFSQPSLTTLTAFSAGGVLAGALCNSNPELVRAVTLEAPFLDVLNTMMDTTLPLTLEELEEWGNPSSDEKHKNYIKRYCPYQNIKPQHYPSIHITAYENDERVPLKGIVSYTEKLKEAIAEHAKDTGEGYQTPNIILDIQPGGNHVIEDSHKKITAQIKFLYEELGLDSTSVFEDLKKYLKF
T cruzi repl – inhibitors of intracellular T. cruzi growth, primary screen, luminescence, NIH3T3 host cells | inhibition, % (no concentration beside the values) | 300,000 tested, 1.4% active | T. cruzi beta-gal in NIH3T3, 90 h;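 active = mean inhibition across valid replicates above about 55%, limit read from the data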;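 also: signal also drops with host cell toxicity which is not excluded here; 0% = plate median of DMSO wells and 100% = zero luminescence signal; higher percent means less beta-gal luminescence so fewer parasites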
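Assay system: NIH/3T3 fibroblasts plus reporter T. cruzi. Amount: NIH/3T3 cells, 5,000 per well. Buffer or medium: DMEM, 2% fetal bovine serum. Doses: compound pinned at 50 nL/well, DMSO. Schedule: ≥90 h infection period, 3 h prior cell attachment. Signal: luminescent β-galactosidase signal after 60 min lysis. Read-out: parasite load inhibition, %.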
Beta cell apopt – inhibitors of cytokine-induced beta cell apoptosis, primary screen, luminescence; INS-1E cytokine-induced death, ATP luminescence, 48 h; percent of positive-control rescue, neutral wells zero; protection from apoptosis, % (concentration not given with the values); 300,000 tested, 0.8% active;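 active = Every replicate reaches about 75%, or at least half do and their mean reaches it too, limit read from the data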;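 also: 0% = cytokine-treated negative control wells and 100% = positive control rescue; higher means more ATP so stronger rescue from cytokine killing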
Active calls of the source: *; . = no result given. An excerpt weighted towards active compounds, which were near 6.7% of everything screened.

SMILES	CSC inhib	CHOP inh	NR3A LBD binder	PREPL inh	T cruzi repl	Beta cell apopt
COc1c(OC(C)=O)ccc(/C=C/c2ccc3cccc(OCc4ccccc4)c3n2)c1[N+](=O)[O-]	87*	41	-3	-11	10	3
CCc1ccc(CN(C)C(=O)c2cc(COc3cccc4cnccc34)on2)cc1	0	.	-13	-29	51	78*
O=C1N/C(=C/c2ccc(N3CCOCC3)o2)C(=O)N1c1ccccc1	80*	-25	2	9	.	6
Cc1ccc(C)c(OCCC(=O)Nc2cccc(S(=O)(=O)N3CCCCC3)c2)c1	.	.	-2	8	.	-8
Cc1cc(C(C)(C)C)oc1C(=O)NCCCNC(=O)c1oc(C(C)(C)C)cc1C	-11	96*	6	-11	27	-1
Cc1ccc(CSc2ccc(-c3ccc4c(c3)OCO4)nn2)cc1	79*	34	1	-4	2	-8
OC(CNC1CCCCC1)COCCOc1ccc(Br)cc1 (centres undefined)	58	22	0	40	36	106*
COc1cccc(C(=O)COc2ccc(NC(=O)c3cccs3)cc2)c1	50	.	2	10	5	0
Cc1c(NC(=O)C(C)OC(=O)COc2ccc(C#N)cc2)c(=O)n(-c2ccccc2)n1C (centres undefined)	27	.	0	-4	-2	1
Cc1ccnc(NS(=O)(=O)c2ccc(NC(=O)CCc3ccccc3)cc2)n1	17	.	0	17	2	-1
CN1c2ccccc2C(O)=C(C(=S)Nc2ccc(F)c(Cl)c2)S1(=O)=O	41	45	27*	0	-11	2
COc1cc(C(=O)OCC(=O)Nc2ccc(C)cc2)cc(OC)c1OC	-9	.	-1	9	-1	-1
Cc1ccc(Cn2nc(C)c(NC(=O)C3(C)CC3(Br)Br)c2C)cc1 (centres undefined)	-16	13	1	2	-8	1
O=Cc1ccc(OCc2cn(CC(=O)c3ccc(O)cc3)nn2)cc1	.	.	-33	.	.	.
CC(Cc1ccc(O)c(O)c1)C(C)Cc1ccc(O)c(O)c1 (centres undefined)	35	.	24*	6	-12	4
COc1ccc(/C=C(/C(=O)c2ccc(Cl)cc2Cl)n2cncn2)cc1	17	56	0	-16	62*	1
CCOc1ccc(NC(=O)C(CC)NC(=O)c2ccccc2CO)cc1 (centres undefined)	-13	76*	0	-1	-5	1
COc1ccc(OCc2nn[nH]n2)cc1	-11	.	-1	-1	-9	-3
COc1ccc(CC(=O)N[C@@H]2c3cc(OC)c(OC)cc3C[C@H]2O)cc1	.	.	-2	.	.	.
O=S(=O)(c1cccc(-c2nc3n(n2)Cc2ccccc2-3)c1)N1CCCC1	.	-22	13*	9	7	.
Cc1ccc(NC(=O)c2c(-c3c(F)cccc3Cl)noc2C)cc1F	5	28	-5	-2	1	96*
CCCC[C@@H]1CNC(=O)C(=O)N1CCc1cccc2ccccc12	-10	.	.	-44	8	-6
O=C(Cn1cc(C(F)(F)F)cc(Cl)c1=O)NCCc1ccc(Cl)cc1Cl	-8	74*	5	-1	-6	1
OCCC1CN(Cc2cc3c(cc2Cl)OCO3)CCN1Cc1ccccc1 (centres undefined)	18	12	-3	0	59*	0
N#CCCn1cc(/C=N/O)c(-c2ccccc2)n1	-5	24	0	6	.	-7
Cc1ccc(NC(=O)COC(=O)c2cccc(C)c2[N+](=O)[O-])cc1S(=O)(=O)N1CCCCC1	-5	.	-2	11	.	0
COC(=O)c1sc(-c2ccc(C(C)(C)C)cc2)cc1NC(=O)CSCC(=O)O	27	77*	-437	-9	-3	-6
COc1cccc(NC(=O)CN(C)C(=O)c2ccc(NC(=O)CC3SC(N4CCCCC4)=NC3=O)cc2)c1 (centres undefined)	-20	.	4	1	-8	.
